In the library only some 1.8% were active in any assay of this set; here they are far more common.
eIF4E 4G PPI – blocks eIF4E binding to eIF4G. 220,000 compounds, 0.37% hits. TR-FRET eIF4E-eIF4GI(517-606) binding, 2 h. inhibition, % at 21.7 µM;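 active means inhibition above about 30%, limit read from the data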;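 further: 0% = full FRET control wells and 100% = background wells lacking eIF4GI fragment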
PABP1 MLLE inh – blocks PAM2 peptide binding to the PABP1 MLLE domain; GST-MLLE / FITC-PAM2 fluorescence polarization; inhibition, % at 20 µM; 360,000 compounds, 0.36% hits; in the data active means inhibition above about 35%, passing the limit was not always enough;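 further: plate controls were DMSO wells with GST-MLLE for no effect and wells lacking GST-MLLE protein for full effect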
PABP FP inh – blocks human PABP binding to poly(A) RNA | 290,000 compounds, 1% hits | calls only at 35 µM | fluorescence polarization | AID 2014;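 further: calls also rest on retests at 20 µM and on dose response follow-up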
core dimer inh – blocks dimerization of HCV core protein; TR-FRET GST/Flag-core106 dimerization, 1536-well; inhibition, % at 5 µM; 300,000 compounds, 0.33% hits; AID 1899;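 active means inhibition above the mean of all tested compounds plus 3 SD, set per screening campaign, cut at about 45% in these data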
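Material: Tagged HCV core106 pair (GST and Flag) | Amount: GST-core106 13.5 nM, Flag-core106 17 nM | Medium: KF-containing HEPES buffer, pH 7.45, DTT, CHAPS, BSA | Reagent: Eu donor and XL665 acceptor anti-tag antibodies | Schedule: 4 h at 22.5 °C | Technique: Time-resolved FRET, ex 340 nm, em 617 and 671 nm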
eIF4H inh – inhibitors of RNA binding by human eIF4H | eIF4H fluorescence polarization binding assay | inhibition, % at 35 µM | 290,000 compounds, 0.94% hits | AID 2012;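 further: calls also rest on retests at 20 µM and on dose response follow-up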
UBC9 SUMO inh – inhibitors of human SUMOylation (UBC9); HTRF SUMOylation assay, SAE1/SAE2 + UBC9, in vitro; inhibition, % at 35 µM; 290,000 compounds, 0.36% hits; AID 2006; in the data active means inhibition above about 50%, passing the limit was not always enough
Active calls of the source: *; i = inactive; u = inconclusive; x = no result given; + = active, no number. Unless noted, how the calls were made is not given here.

SMILES	eIF4E 4G PPI	PABP1 MLLE inh	PABP FP inh	core dimer inh	eIF4H inh	UBC9 SUMO inh
Cc1cccn2c(=O)c3cc(S(=O)(=O)c4ccc(F)cc4)c(=N)n(Cc4ccco4)c3nc12	17	-9	+	16	83*	73
NCCCC[C@@H](C(=O)NCCCCCCCCCCC(=O)N1CCNCC1)n1cc(CCCC(=O)O)nn1	x	1	x	5	x	x
CCOC(=O)c1c(-c2ccco2)csc1NC(=O)COC(=O)c1cnc(C)cn1	x	13	x	52*	x	x
CCCN(CCC)C(=O)c1ccc2c(=O)n(Cc3ccco3)c(=S)[nH]c2c1	-2	-74	i	6	-3	14
CN(C)c1ccc(S(=O)(=O)NCC(=O)N2CCN(S(=O)(=O)c3cccc(F)c3)CC2)cc1[N+](=O)[O-]	x	22	x	x	x	x
Cc1c(NC(=O)COC(=O)Cc2ccc(Br)cc2)c(=O)n(-c2ccccc2)n1C	x	-18	x	x	x	x
Cc1nc2scc(-c3ccccc3)c2c(=O)n1N=C1C=CC(=O)C=C1	5	x	+	x	71*	12
COc1ccc(-c2ccnc3nc(/N=C/N(C)C)nn23)cc1	11	x	i	-5	-10	57*
Cc1ccc(NC(=O)CN(C)C(=O)c2cc(-c3ccco3)nc3ccccc23)cc1	x	-15	x	65*	x	x
O=C(COC(=O)c1ccc(NS(=O)(=O)c2cccs2)cc1)NCc1ccco1	20	-6	+	72*	100*	44
O=C(O)CC(c1ccc(F)cc1F)N1Cc2ccccc2C1=O (stereo not drawn)	x	5	i	4	1	-7
FC(F)(F)c1cnc(Sc2nnc(-c3cccs3)n2CC2CCCO2)c(Cl)c1 (stereo not drawn)	4	-10	i	4	-10	3
O=[N+]([O-])c1ccc(Cl)c(NC(=S)N2CCCC2)c1	x	-26	i	-7	-9	12
CCN1C(=O)/C(=C\c2ccc(-c3ccc([N+](=O)[O-])cc3OC)o2)SC1=Nc1cccc(C(=O)O)c1	64*	16	u	x	u	29
O=C(CSc1ccc(-c2ccc(F)cc2)nn1)NC1CCCCC1	x	-5	i	-1	0	14
O=C(Nc1ccccc1OC(F)F)c1cccc(S(=O)(=O)N2CCCC2)c1	x	1	i	-9	-6	-2
N#C/C(=C\c1ccc(-c2ccc(C(=O)O)cc2)o1)C(=O)Nc1ccc(F)cc1	x	-82	+	-15	87*	36
CC(CNc1ccccc1O)C(=O)O (stereo not drawn)	20	76*	i	-53	100	19
O=[N+]([O-])c1cccc(C(=S)N2CCN(c3ccccc3F)CC2)c1	4	46*	i	2	12	-3
CN(C)c1ccc(NC(=O)c2sc(SCC(=O)Nc3ccc(Br)cc3)nc2N)cc1	2	10	i	26	4	55*
CN(C)S(=O)(=O)c1ccc(C(=O)NCc2ccco2)cc1	-3	11	i	1	4	11
O=c1c2ccccc2sn1-c1ccccc1	54*	46*	i	-11	-4	5
Cc1cccc2sc(N(CCN(C)C)C(=O)C3CCN(S(=O)(=O)c4cccs4)CC3)nc12	x	-1	x	-4	x	x
Cc1cc2nsnc2c(S(=O)(=O)N2CCN(C)CC2)c1C	x	-58	i	-5	5	-6
N#C/C(=C\c1ccncc1)c1nc2ccccc2o1	96*	-18	i	1	1	-8
SMILES	eIF4E 4G PPI	PABP1 MLLE inh	PABP FP inh	core dimer inh	eIF4H inh	UBC9 SUMO inh
O=C(CSc1ncnc2c1cnn2-c1ccccc1)NC1CCCC1	x	-11	x	2	x	x
COc1cccc(/C=C/C(=O)c2ccc(NC3=NCCCS3)cc2)c1	-2	-10	+	1	+	17
CCCC(=O)NCc1ccc2c(c1)cc(C)n2C	2	23	i	0	17	-5
COc1cc2c(cc1OC)C(c1ccccc1)NC(C)(C)C2 (stereo not drawn)	x	1	i	-9	-3	-6
COc1ccc(NC(=S)NC(NC(=O)c2ccccc2Cl)C(Cl)(Cl)Cl)c([N+](=O)[O-])c1 (stereo not drawn)	2	39*	i	5	0	-17
O=C(NC1=NCCS1)C12CC3CC(CC(C3)C1)C2	-2	10	i	5	-6	14
C/C(=N\NC(=O)c1nnn(-c2nonc2N)c1CSc1ccc(Cl)cc1)c1ccco1	x	-9	i	-6	-1	11
N#Cc1c(N)n(-c2ccc(N)cc2)c2nc3ccccc3nc12	2	11	i	2	-1	-6
CCN1CCN(c2ccc(NC(=O)COc3ccc(Cl)cc3C)cc2)CC1	x	-3	x	x	x	x
CCCNC(=O)NCCc1c(C)[nH]c2ccccc12	-1	53*	i	-2	-2	2
CCN1C(=O)C(=O)N(CC(=O)N2CCN(c3ccccc3)CC2)C1=O	x	-3	x	0	x	x
C[C@H](CO)N1C[C@H](C)[C@@H](CN(C)C(=O)c2ccc3c(c2)OCO3)Oc2cc(/C=C/c3ccccc3)ccc2S1(=O)=O	x	5	x	x	x	x
Cc1ccc(/C=N/Nc2ncnc3nc[nH]c23)cc1	-2	34	i	4	-3	35
CCN(CC)CCNC(=O)c1cc2c(=O)n(CC)c3ccccc3c2s1	x	-2	i	1	-1	4
CC(C)(C)c1ccc(C(=O)NC(=S)Nc2ccc(N3CCOCC3)cc2)cc1	1	34	+	4	5	0
O=C(Nc1cc2cc([N+](=O)[O-])ccc2oc1=O)c1cccs1	-4	x	+	0	-18	2
O=C(CSc1nc(N2CCOCC2)nc(N2CCOCC2)n1)Nc1cccc(C(F)(F)F)c1	x	-4	i	1	-4	8
CC1CCCCC1NC(=O)c1cccc(S(=O)(=O)N2CCN(Cc3ccccc3)CC2)c1 (stereo not drawn)	x	3	x	5	x	x
Cc1cccc(NC(=O)C(NS(=O)(=O)c2ccc3c(c2)CCC(=O)N3)c2ccccc2)n1 (stereo not drawn)	-3	44*	i	0	-2	-25
COc1ccc2c(c1)CC/C(=C/c1ccncc1)C2=O	5	14	i	2	-4	14
C/C(=N\O)c1cc(Cl)ccc1O	92*	3	i	1	-2	8
O=C(CCCCl)Oc1ccc2cc(-c3ccc4ccccc4n3)c(=O)oc2c1	0	16	i	-9	52*	26
CN(C1CCCCC1)S(=O)(=O)c1ccc(=S)[nH]c1	x	58*	x	x	x	x
Cc1nc2c(OCc3ccc(C#N)cc3)cccn2c1N(C)Cc1cccs1	x	4	x	x	x	x
CC1(N2CCOCC2)C(=O)c2ccccc2C1=O	3	14	i	-5	0	-8
COc1cc(C(=O)O)c2c(c1C)OC(=O)c1c(C)cc(O)c(C=O)c1O2	x	7	x	1	x	x

High-throughput results as filed in PubChem BioAssay.
